Results pooled from the literature.
Target: Serine/threonine-protein kinase 32A (STK32A, Homo sapiens, UniProt Q8WU08)

SMILES | read-out | action | technique | concentration | measurement | result
Cn1c2c(Cl)c(Cl)ccc2c2cc(N)[nH]c(=O)c21 | thermal stability |  | DSF | 10 µM | ΔTm | -0.3 °C
Nc1ncnc2occ(-c3ccc(NC(=O)Nc4cc(C(F)(F)F)ccc4F)cc3)c12 | cell-free assay |  |  | 20 µM | remaining signal | 3.2%
CN1CC(Oc2cnc(C#N)cc2-c2ccn3nc(NC(=O)C4CC4)cc3c2)C1 | enzyme activity | inhibitor |  | 1 µM | inhibition | 3%
COc1cc(Cl)c(C(=O)N[C@@H](CN[C@H]2CC[C@@H](N)CC2)Cc2ccc(C#N)cc2)cc1-c1ccc(CN[C@H](C)c2ccc(C)cc2)o1 | enzyme activity | inhibitor |  | 1 µM | remaining activity | 97%
Cc1ccc(C(=O)Nc2ccc(CN3CCN(C)CC3)c(C(F)(F)F)c2)cc1C#Cc1cnc2cccnn12 | cell-free assay |  |  | 23.5 nM | remaining signal | 90%
Cc1c(C(=O)O)cc(-c2ccc(C3CCNCC3)cc2)c2ccc(-c3ccc(C(F)(F)F)cc3)cc12 | binding |  | competition with immobilised ligand | 1 µM | remaining binding | 89%
Cn1c2c(c3ccc(Cl)c(Cl)c31)C(C#N)C1(CCCCC1)NC2=O (racemic) | thermal stability |  | DSF | 10 µM | ΔTm | 0.2 °C
O=C(NC[C@@H]1[C@H]2CN(C(=O)OCc3cc(C(F)(F)F)cc(C(F)(F)F)c3)C[C@@H]12)c1ccc2[nH]nnc2c1 | cell-free assay |  | competition with immobilised ligand | 1 µM | remaining binding | 72%
CN1CCC2(CC1)NC(=O)c1c(c3ccc(Cl)c(Cl)c3n1C)C2C#N (racemic) | thermal stability |  | DSF | 10 µM | ΔTm | -0.4 °C
CN(C)c1nccc(-c2cnc3ncccn23)n1 | binding |  |  | 1 µM | remaining binding | 47%
